The nature of series [1]: Effect on intracellular pH in presence of calcium in cerebellar granule cells at 1 uM. It is filed as functional, cell-based. Conditions: Mus musculus. The procedure, abridged:
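530-nm emission ratio at 490/440 excitation from 25-30 cells per coverslip, converted to pH by nigericin in situ calibration (pH 6-9). Tested in calcium-free medium then after calcium restoration, or in calcium-containing medium; drug buffer pH 7.4.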

Series [2] is described as follows: Increase in cytosolic calcium concentration in cerebellar granule cells in presence of calcium at 1 uM. It is filed as functional. Particulars: Mus musculus. Summed up:
(§1)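 Cultured mouse cerebellar granule cells co-loaded with Fura-2 AM (1 µM) and BCECF-AM (0.5 µM), 10 min at 37 °C, imaged by epifluorescence microscopy in a 37 °C open-bath chamber. Compound applied in calcium-free buffer (pH 7.4) before calcium was restored, or added directly in calcium-containing medium. [Ca2+]c calibrated by the Grynkiewicz method. Means ± SEM of 3-4 experiments in duplicate.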

The test system of series [3] is cerebellar granule cells (mouse). Description: Cytotoxicity against cerebellar granule neurons at 250 nM by MTT assay after 24 hrs.
A short description of series [4]: Decrease in intracellular pH in cerebellar granule cells in calcium free medium at 1 uM. It is filed as functional. Summed up: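 Single-cell imaging at 37 °C in an open-bath chamber, drug buffers at pH 7.4. Compound added in calcium-free buffer, then calcium restored, or added in calcium-containing buffer. Read-out is the 490/440 excitation ratio at 530 nm emission from 25-30 cells per coverslip, converted to pH by nigericin in situ calibration (pH 6-9). Three to five independent experiments, each in duplicate.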

Series [5] can be described thus: Increase in cytosolic calcium concentration in cerebellar granule cell in calcium free medium at 1 uM. It is filed as functional, cell-based. Particulars: Mus musculus. The procedure, abridged: as §1
The subject of series [6] is cerebellar granule cells (mouse). Description: Increase in cytosolic calcium concentration in cerebellar granule cells in presence of calcium at 1 uM.
The nature of series [7]: Cytotoxicity against cerebellar granule neurons by MTT assay. Particulars: mouse, cerebellar granule neurone. The procedure, abridged: (§2)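 Primary cerebellar granule cells from 7-day-old Swiss mouse cerebella, cultured 8-11 days in DMEM with 25 mM KCl and 10% fetal calf serum; cytosine arabinoside (20 µM) against glia. Compound added in culture medium for 4, 8 or 24 h (0.5-250 nM range; fragments 24 h at 250 nM). MTT (500 µg/mL, 30 min, Locke's buffer), SDS lysis, formazan absorbance at 590. Means ± SEM.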

The nature of series [8]: Cytotoxicity against cerebellar granule neurons by MTT assay after 24 hrs. Also noted: species or system Mus musculus, Cerebellar granule neurone. Summed up: (§3)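 Primary cerebellar granule cells from 7-day-old Swiss mice, cultured 8-11 days in KCl (25 mM) DMEM with 10% fetal calf serum and cytosine arabinoside. Exposed in culture medium to compound (0.5-250 nM range; fragments 250 nM) for 4, 8 or 24 h at 37 °C. Then MTT 500 µg/mL in Locke's buffer for 30 min, SDS lysis, formazan read at 590. IC50 given with 95% confidence intervals.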

Series [9] can be described thus: Cytotoxicity assessed as effect on viability of cerebellar granule neurons at 100 nM by MTT assay after 4 hrs. Also on record: species or system Cerebellar granule neurone. Particulars: mouse, read-out: Activity. The procedure, abridged:
as §2
(In general: Tetrazolium dyes change colour on reduction, which living cells bring about.)

Series [10] in a line: Cytotoxicity against cerebellar granule neurons by MTT assay after 8 hrs. Also on record: species or system Mus musculus, Cerebellar granule neurone. Summed up:
as §3

Another series deals with COLO. Description: Cytotoxicity against cerebellar granule neurons at 250 nM by MTT assay after 4 hrs. It is filed as functional, Mus musculus. The procedure, abridged: as §3
Setting [11] is: Mus musculus, Cerebellar granule neurone.
[12] abbreviates: mouse, cerebellar granule neurone.

Activity calls are given as the source filed them. The calls are words filed in the database; no cut-off is given here.

Consider `COC(=O)[C@H](NC(=O)C[C@]12C[C@H](C)C[C@@H](O1)[C@@H]1O[C@@]3(C[C@@H]1O2)NC[C@@H](C)C[C@H]3C)c1ccccc1`, for which the result in series [1], in series [2], in [4] (Mus musculus) and in series [5] was inactive. The compound further registered an Activity in series [3] of 99.4%.
For the compound `C[C@@H]1C[C@H]2O[C@H](CO)C[C@H]2O[C@]12CC[C@@]1(CC=C[C@H](/C=C/CCC(=O)O)O1)O2`, the Activity in series [6] is on record as 130 nM; in series [3] it was 102.59%. Moreover, the outcome in series [5] was inactive.
For the compound `C[C@H]1CN[C@]2(C[C@H]3O[C@]4(CC(=O)O)C[C@@H](C)C[C@H](O4)[C@H]3O2)[C@@H](C)C1` (single isomer, unassigned), the outcome in [1], in series [2], in [4] (Mus musculus) and in [5] was inactive. The compound also yielded an Activity in series [3] of 110.15%.
Usually IC50 stands for the midpoint of a concentration-inhibition curve. The low end stands for greater potency, the high end for weaker potency. For `C=C(C[C@]12C[C@@H](C)C[C@H](O1)[C@H]1O[C@]3(C[C@H]1O2)NC[C@H](C)C[C@@H]3C)[C@H]1O[C@@](O)([C@H](O)[C@@H]2C[C@H]3O[C@@]4(CC[C@]5(CC=C[C@@H](/C=C/CCC(=O)O)O5)O4)[C@H](C)C[C@H]3O2)[C@H](C)C[C@@H]1C`, the Activity result in [7] is “Dose-dependent effect and tde”; in [8] (setting [12]), 85%; in series [4] it was -0.15; in series [10] (setting [12]) it was 90%; in the series on COLO, 40%. Moreover, the result in series [1] and in series [5] was inactive. For the same compound, the figures for the IC50 in series [8] (setting [11]) and in series [10] (setting [11]) were 0.87 nM and 32 nM, respectively. Also, the outcome in [2] was Active. For the same compound, the viability at 4 h, 0.1 µM in series [9] came out at 40%.
For the compound `C[C@@H]1CN[C@@]2(C[C@@H]3O[C@@]4(CC(=O)O)C[C@H](C)C[C@@H](O4)[C@@H]3O2)[C@H](C)C1`, the outcome in series [1], in series [2], in series [4] (Mus musculus) and in series [5] was inactive. Moreover, the Activity in series [3] is on record as 84.95%.
Turning to `C[C@@H]1C[C@H]2O[C@H](CO)C[C@H]2O[C@@]12CC[C@]1(CC=C[C@@H](/C=C/CCC(=O)O)O1)O2`, the Activity in [6] was found to be 100 nM; in series [3], 100.32%. Further, in [5], the outcome was inactive.
For the compound `C[C@H]1C[C@@H]2O[C@@H](CO)C[C@@H]2O[C@]12CC[C@@]1(CC=C[C@H](/C=C/CCC(=O)O)O1)O2`, the values for the Activity in [6] and in [3] were 150 nM and 83.66%, respectively.
On the same counts, the results for `C[C@H]1C[C@H]2O[C@H](CO)C[C@H]2O[C@]12CC[C@@]1(CC=C[C@H](/C=C/CCC(=O)O)O1)O2` are 150 nM and 98.29%.
As to `COC(=O)[C@H](NC(=O)C[C@@]12C[C@@H](C)C[C@H](O1)[C@H]1O[C@]3(C[C@H]1O2)NC[C@H](C)C[C@@H]3C)c1ccccc1`, the result in series [1], in series [2], in series [4] (Mus musculus) and in series [5] was inactive. Also, the Activity in series [3] was found to be 99.25%.
Consider `COC(=O)[C@@H](NC(=O)C[C@@]12C[C@@H](C)C[C@H](O1)[C@H]1O[C@]3(C[C@H]1O2)NC[C@H](C)C[C@@H]3C)c1ccccc1` (single isomer, unassigned), for which the result in [1], in [2], in series [4] (Mus musculus) and in series [5] was inactive. In series [3], this compound returned an Activity of 90.49%.
As for `C=C(CO)[C@H]1O[C@@](O)([C@H](O)[C@@H]2C[C@H]3O[C@@]4(CC[C@]5(CC=C[C@@H](/C=C/CCC(=O)O)O5)O4)[C@H](C)C[C@H]3O2)[C@H](C)C[C@@H]1C`, the Activity in [6] is 200 nM; in [3], 99.09%.
On to `C=C(CO)[C@H]1O[C@@](O)([C@@H](O)[C@H]2C[C@@H]3O[C@]4(CC[C@@]5(CC=C[C@H](/C=C/CCC(=O)O)O5)O4)[C@@H](C)C[C@@H]3O2)[C@H](C)C[C@@H]1C`, for which the Activity in [6] came to 250 nM; in series [3], 100.57%. Besides, the outcome in series [5] was inactive.
With `COC(=O)[C@@H](NC(=O)C[C@]12C[C@H](C)C[C@@H](O1)[C@@H]1O[C@@]3(C[C@@H]1O2)NC[C@@H](C)C[C@H]3C)c1ccccc1` (single isomer, unassigned), the result in series [1], in series [2] and in series [5] was inactive. For the same compound, the Activity in [3] was 90.02%.

The values are drawn from ChEMBL document CHEMBL1139842, “Effects of azaspiracid-1, a potent cytotoxic agent, on primary neuronal cultures. A structure-activity relationship study” (J Med Chem, 2007).
